# Screening data as filed in PubChem.
# Efflux pump inh – antifungal efflux pump inhibition, Nile Red retention. 330,000 tested, 0.44% active. S. cerevisiae Candida pump triplex. AID 485275. inhibition, % at 10 µM;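 active = plate passing quality check with inhibition over a set limit, or well fluorescence over plate mean plus 4 SD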;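 also: Nile Red retained in pooled yeast measured as flow cytometry median fluorescence; 0% = buffer negative control and 100% = Enniatin B positive control; higher means more Nile Red kept so more efflux inhibition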
# MT1-MMP act inh – inhibitors of human MT1-MMP activation | P50281 | HT1080 RFP-PRO-GFP cells, GFP/RFP ratio fluorescence, overnight; percent of plate control window, DMSO zero | GFP/RFP ratio change, % at 20 µM | 360,000 tested, 0.061% active;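 active = GFP/RFP ratio change of at least 30% with cell ATP level not reduced by more than half and red fluorescence within 50% of control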
#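 Material – HT1080 RFP-PRO-GFP cells · Control set – DMSO wells and RFP-L50D-GFP cells · Incubation – overnight cell settling, then overnight compound exposure, 37 °C, 5% CO2 · Compound dosing – single-point 20 µM compound, 1% DMSO · Read-out – GFP/RFP fluorescence ratio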
# H9c2 TAG inh – reduces triacylglycerol accumulation in H9c2 cells. Nile Red lipid (TAG) fluorescence; cells loaded with 200 µM oleic acid. inhibition, % at 12.5 µM. 230,000 tested, 0.66% active. AID 651582;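 active = pattern-corrected inhibition of lipid staining of at least 50% with the nuclear-stain viability signal not falling by more than 50%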;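 also: 0% = DMSO wells and 100% = triacsin C control wells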
# HGIII-sPLA2 inh – Blocks human group III sPLA2 activity; inhibition, % at 12.2 µM; Q9NZ20; AID 743126; 370,000 tested, 0.56% active; QFRET BODIPY PC-A2 liposome hydrolysis, fluorescence;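 active = inhibition above mean plus 3 SD of compounds lying within the high and low control bounds, cut at about 19% in these data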;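 also: 0% = median of test compound wells and 100% = no enzyme DMSO wells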
# Target sequence (Q9NZ20 whole entry, looked up): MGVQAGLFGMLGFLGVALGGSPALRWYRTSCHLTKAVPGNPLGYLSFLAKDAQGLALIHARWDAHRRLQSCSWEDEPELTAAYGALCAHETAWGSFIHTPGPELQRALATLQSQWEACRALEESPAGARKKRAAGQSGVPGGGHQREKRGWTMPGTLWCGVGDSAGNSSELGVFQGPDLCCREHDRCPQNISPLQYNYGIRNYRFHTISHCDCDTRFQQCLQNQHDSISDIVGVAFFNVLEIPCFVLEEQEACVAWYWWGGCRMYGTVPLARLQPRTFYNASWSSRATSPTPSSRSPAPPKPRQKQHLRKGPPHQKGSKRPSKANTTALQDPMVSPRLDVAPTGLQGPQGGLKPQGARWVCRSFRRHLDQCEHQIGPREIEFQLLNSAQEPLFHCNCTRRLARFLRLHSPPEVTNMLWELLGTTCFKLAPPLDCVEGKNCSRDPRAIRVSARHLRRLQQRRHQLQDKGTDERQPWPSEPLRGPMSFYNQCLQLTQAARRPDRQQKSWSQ
# TAG conf – confirmation of triacylglycerol accumulation inhibitors | shares compounds with H9c2 TAG inh | H9c2 lipid accumulation, Nile Red fluorescence; cells loaded with 200 µM oleic acid | inhibition, % at 12.5 µM | 990 tested, 71% active | AID 651629;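 active = mean inhibition across replicates of 40% or more; inactive = mean inhibition below 40%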;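 also: plate controls were DMSO only wells for no effect and Triacsin C treated wells for full effect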
# Starred values were filed as active, the others as inactive; / = no result shown. Rows were chosen to be rich in hits. Some 1.3% of all compounds tested hit in one or more screens of this group.
SMILES,Efflux pump inh,MT1-MMP act inh,H9c2 TAG inh,HGIII-sPLA2 inh,TAG conf
COc1ccc(/C=C2\Oc3cc(OCC(=O)N4CCC[C@H]4CO)ccc3C2=O)c(OC)c1,0.1,-7.1,/,/,/
COc1cccc(-c2cc(NC=O)c3ncc(-c4ccc(OC)c(OC)c4)n3c2)c1,/,-5.3,-1.0,3.7,/
COc1cc2c(cc1OC)C(C)N(C(=O)c1cc3c(C)cc(C)cc3[nH]1)CC2 (configuration not stated),-0.1,-16.0,54.0*,-7.3,59.0*
Cc1onc(-c2ccccc2Cl)c1C(=O)OCC(=O)N1CCN(c2ccccc2)CC1,0.0,0.1,-1.6,-0.5,/
CCC(=O)NC(Nc1sc2c(c1C(=O)OC)CCCC2)(C(F)(F)F)C(F)(F)F,-0.1,-1.2,51.3*,-1.2,25.9
COc1cccc(-c2c(C(=O)N/N=C(\C)c3ccco3)nnn2-c2nonc2N)c1,0.5,-9.3,/,-10.7,/
Cc1nn(-c2ccccc2)c2c1CC(=O)Nc1ccccc1-2,/,24.1,73.9*,-3.9,86.9*
C[C@H]1[C@@H](OC(=O)Nc2cccc(Cl)c2)CC[C@@]23CCCN2C(=O)CCC[C@@H]13,/,/,/,-6.3,/
COc1ccc(NC(=O)Cn2c(=O)n(-c3ccc(CC(=O)NCc4ccco4)cc3)c(=O)c3ccccc32)cc1,-0.1,-0.5,65.3*,-2.9,53.8*
COc1ccc(C(=O)Nc2ccc(-c3nnn(CC(=O)NCc4ccco4)n3)cc2)cc1,-0.1,0.5,52.8*,-6.7,16.5
Oc1ccc(C[C@H]2CNC(=S)N2CC2CCCN2C[C@H](Cc2ccc(O)cc2)N2C[C@H](Cc3ccc(O)cc3)N(CC3CCCCCC3)C2=S)cc1 (some centres not stated),/,-5.5,75.8*,-8.5,72.1*
COc1ccc(-c2csc(NC(=S)NC(=O)/C=C/c3ccco3)n2)cc1Br,0.2,5.0,78.9*,3.6,86.6*
COc1ccc(C(=O)NC(=S)NNC(=O)COc2ccccc2)cc1,0.1,2.5,-2.4,6.8,/
CC1(C)Cc2nc3sc4c(SCC(=O)NCc5ccco5)ncnc4c3cc2CO1,0.1,-7.1,54.0*,-5.4,46.7*
Cc1cc(NC(=O)CSc2ncccc2C(=O)O)no1,0.0,-0.3,3.0,-1.9,/
Cc1cccc(C(=O)N[C@H](C(=O)Nc2ncc(C)s2)C(C)C)c1,0.1,-5.1,64.7*,-3.1,92.8*
O=C(CCC(=O)OCCCC(F)(F)C(F)(F)F)Nc1ccccc1,-0.2,-3.1,/,-3.8,/
COc1cc(/C=C/C(=O)O)cc(S(=O)(=O)NC2CC2)c1OC,0.0,4.4,/,3.3,/
Fc1ccc(Oc2nc(-c3ccccn3)nc3ccccc23)cc1,0.0,-5.6,56.3*,6.0,42.2*
CCCCCOCC1CC(C/C(C)=N/NC(N)=O)(C(=O)OCC)C(=O)O1 (configuration not stated),-0.1,2.2,-7.4,-11.1,/
COc1cc(OC)cc(-c2c(C#Cc3ccsc3)c3cc(-c4cc(OC)c(OC)c(OC)c4)ccc3n2C)c1,0.2,-0.7,31.5,6.8,/
O=C(NCC1CC1)c1onc(CSc2ccncc2)c1C(=O)NCC1CC1,-0.1,-8.8,50.3*,3.6,31.6
O=[N+]([O-])c1cc(/C=N/NC(=S)Nc2ccccc2Cl)ccc1Cl,-0.1,0.3,39.9,3.8,/
Fc1cccc(Cl)c1CSc1nnc2ccccn12,0.1,-1.6,11.4,2.0,/
O=C(CCC(=O)N1CCOc2ccc(Cl)cc21)NCCCN1CCC(Cc2ccccc2)CC1,0.1,-5.3,90.1*,-11.7,61.6*
SMILES,Efflux pump inh,MT1-MMP act inh,H9c2 TAG inh,HGIII-sPLA2 inh,TAG conf
CC(=O)OCC(=O)[C@@]12OC3(CCCC3)O[C@@H]1C[C@H]1[C@@H]3CCC4=CC(=O)C=C[C@]4(C)[C@@]3(F)[C@@H](O)C[C@@]12C,0.1,-7.1,57.2*,-39.5,63.7*
COc1cc(C2=NOC(C(=O)NCc3cccs3)C2)cc(OC)c1OC (configuration not stated),0.0,18.1,52.2*,3.1,62.6*
O=C(CNC(=O)c1cccs1)Nc1ccc(N2CCOCC2)cc1,0.5,1.1,-14.9,7.9,/
O=C(Nc1cnn(Cc2ccc(Cl)cc2)c1)c1cnccn1,0.1,-5.0,/,0.4,/
Cc1cc(NC(=O)COC(=O)[C@@H]2CCCN2C(=O)c2cccs2)no1,/,0.1,-5.9,8.0,/
NS(=O)(=O)c1ccc(NC(=S)Nc2ccc(S(=O)(=O)N3CCCC3)cc2)cc1,-0.1,1.0,-3.3,-0.7,/
COc1cc(NC(=O)c2ccco2)c(OC)cc1NC(=O)CCC(=O)Nc1cccc(C)c1C,-0.2,1.6,55.9*,2.5,52.5*
